Reference: ChEMBL document CHEMBL3297648, “Diterpenoids from the Chinese liverwort Heteroscyphus tener and their antiproliferative effects” (J Nat Prod, 2014)
The source made the active and inactive calls. No cut-off for these calls is given here.

Experiments:
[1] = molecular target: Serine/threonine-protein kinase ATR (Homo sapiens) (UniProt Q13535); assay: Activation of ATR in human PC3 cells assessed as ChK1 phosphorylation at Ser296 at 20 uM after 12 hrs by western blot analysis; assay type: cell-based; settings: PC-3
Outline: (§1)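 Cells treated at 20 μM for various times, lysed in RIPA buffer with protease/phosphatase inhibitors, protein quantified by BCA. Equal protein run on 12% SDS-PAGE, transferred to nitrocellulose, blocked 1 h in 5% milk/TBST, primary antibodies overnight at 4 °C, secondary 1:2000 for 45 min, ECL detection on film. GAPDH used as loading control.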

[2] = Antiproliferative activity against human PC3 cells assessed as inhibition of cell viability after 24 hrs by MTT assay; assay type: functional, cell-based; settings: PC-3, 24 h
Outline: (§2)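 Cells grown to 50–70% confluence (RWPE1 in K-SFM with pituitary extract and EGF; the other lines in RPMI 1640 with 10% FBS), 5% CO2, 37 °C. Treated for 24 h with DMSO vehicle, compounds, or cisplatin as positive control. MTT (5 mg/mL) added for 4 h, formazan dissolved in DMSO, absorbance read at 570 nm. Viability taken relative to untreated cells after blank subtraction, IC50 fitted from % viability, at least three experiments.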

[3] = tested on: A549; assay: Antiproliferative activity against human A549 cells assessed as inhibition of cell viability after 24 hrs by MTT assay; assay type: functional, cell-based; settings: A549, 24 h; outline: as §2
[4] = tested on: NCI-H446; assay: Antiproliferative activity against human NCI-H446 cells assessed as inhibition of cell viability after 24 hrs by MTT assay; assay type: functional, cell-based; settings: NCI-H446, 24 h; outline: as §2
[5] = Cell cycle arrest in human PC3 cells assessed as accumulation at G0/G1 phase at 10 uM after 24 hrs by propidium iodide staining based flow cytometry (reference value: 66.57%); assay type: functional; settings: PC-3
[6] = Cell cycle arrest in human PC3 cells assessed as accumulation at S phase at 20 uM after 24 hrs by propidium iodide staining based flow cytometry (reference value: 22.07%); assay type: functional; settings: PC-3
[7] = tested on: DU-145; assay: Cell cycle arrest in human DU145 cells assessed as accumulation at subG1 phase at 10 uM after 24 hrs by propidium iodide staining based flow cytometry (reference value: 0.28%); assay type: functional
[8] = tested on: DU-145; assay: Cell cycle arrest in human DU145 cells assessed as accumulation at G2/M phase at 10 uM after 24 hrs by propidium iodide staining based flow cytometry (reference value: 10.44%); assay type: functional
[9] = tested on: DU-145; assay: Cell cycle arrest in human DU145 cells assessed as accumulation at subG1 phase at 20 uM after 24 hrs by propidium iodide staining based flow cytometry (reference value: 0.28%); assay type: functional
[10] = tested on: DU-145; assay: Cell cycle arrest in human DU145 cells assessed as accumulation at S phase at 20 uM after 24 hrs by propidium iodide staining based flow cytometry (reference value: 25.94%); assay type: functional
[11] = tested on: DU-145; assay: Cell cycle arrest in human DU145 cells assessed as accumulation at G0/G1 phase at 20 uM after 24 hrs by propidium iodide staining based flow cytometry (reference value: 63.34%); assay type: functional
[12] = tested on: PC-3; assay: Induction of apoptosis in human PC3 cells assessed as early apoptotic cells at 20 uM after 4 hrs by Annexin V-FITC/propidium iodide staining based flow cytometry (reference value: 0.79%); assay type: functional
Outline: (§3)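 Cells seeded in 6-well plates for 24 h, then given 20 μM for the stated times. Cells were trypsinized, PBS-washed, stained with annexin V-FITC/PI, and analysed immediately by flow cytometry. Means ± SD of three independent experiments; Student's t test against untreated control.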

[13] = tested on: PC-3; assay: Induction of apoptosis in human PC3 cells assessed as necrotic cells at 20 uM after 4 hrs by Annexin V-FITC/propidium iodide staining based flow cytometry (reference value: 0.98%); assay type: functional; outline: as §3
[14] = tested on: PC-3; assay: Induction of apoptosis in human PC3 cells assessed as early apoptotic cells at 20 uM after 8 hrs by Annexin V-FITC/propidium iodide staining based flow cytometry (reference value: 0.79%); assay type: functional; outline: as §3
[15] = tested on: PC-3; assay: Induction of apoptosis in human PC3 cells assessed as necrotic cells at 20 uM after 24 hrs by Annexin V-FITC/propidium iodide staining based flow cytometry (reference value: 0.98%); assay type: functional; outline: as §3
[16] = tested on: DU-145; assay: Induction of apoptosis in human DU145 cells assessed as early apoptotic cells at 20 uM after 8 hrs by Annexin V-FITC/propidium iodide staining based flow cytometry (reference value: 1.60%); assay type: functional; outline: as §3
[17] = tested on: DU-145; assay: Induction of apoptosis in human DU145 cells assessed as late apoptotic cells at 20 uM after 8 hrs by Annexin V-FITC/propidium iodide staining based flow cytometry (reference value: 1.53%); assay type: functional; outline: as §3
[18] = tested on: DU-145; assay: Induction of apoptosis in human DU145 cells assessed as necrotic cells at 20 uM after 12 hrs by Annexin V-FITC/propidium iodide staining based flow cytometry (reference value: 0.21%); assay type: functional; outline: as §3
[19] = tested on: DU-145; assay: Induction of apoptosis in human DU145 cells assessed as late apoptotic cells at 20 uM after 24 hrs by Annexin V-FITC/propidium iodide staining based flow cytometry (reference value: 1.53%); assay type: functional; outline: as §3
[20] = tested on: PC-3; assay: Induction of apoptosis in human PC3 cells assessed as increase in caspase-3 activity using Ac-DEVD-AMC as substrate at 20 uM by fluorometric method; assay type: functional, cell-based; settings: TDE = time-dependent effect
Outline: (§4)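 Cells treated with 20 μM for the stated times. Pellets lysed on ice 15 min, spun at 14 000g for 15 min at 4 °C. Supernatant assayed in buffer containing CHAPS, 10% glycerol, 2 mM EDTA, 5 mM DTT for 2 h at 37 °C. Fluorescence read at ex 380/em 440 nm.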

[21] = tested on: DU-145; assay: Induction of apoptosis in human DU145 cells assessed as increase in caspase-3 activity using Ac-DEVD-AMC as substrate at 20 uM by fluorometric method; assay type: functional, cell-based; settings: TDE = time-dependent effect; outline: as §4
[22] = tested on: PC-3; assay: Induction of apoptosis in human PC3 cells assessed as cleaved caspase-3 level at 20 uM after 12 hrs by western blot analysis; assay type: functional, cell-based
Outline: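 Cells exposed to 20 μM for the stated times. Lysis in RIPA plus protease inhibitors, BCA protein assay, equal protein on 12% SDS-PAGE, transfer to nitrocellulose. Blocking in 5% milk/TBST 1 h; primary antibodies overnight at 4 °C; secondary 1:2000 for 45 min; ECL detection. GAPDH served as loading control.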

[23] = tested on: PC-3; assay: Induction of ROS generation in human PC3 cells at 20 uM after 30 mins to 4 hrs by DCFH-DA staining based flow cytometry; assay type: functional, cell-based
Outline: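 Cells in RPMI 1640 with 10% FBS, 5% CO2, 37 °C, treated at 50−70% confluence (DMSO vehicle). After exposure, cells were loaded with 10 μM DCFH-DA for 30 min at 37 °C, washed, resuspended in PBS, and read at once by flow cytometry. For NAC runs, cells got 5 mM NAC 1 h before compound. ROS reported as ratio relative to untreated control.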

[24] = tested on: DU-145; assay: Antiproliferative activity against human DU145 cells assessed as inhibition of cell viability at 20 uM pretreated for 1 hr with 5 mM antioxidant NAC measured after 24 hrs by MTT assay; assay type: functional, cell-based
[25] = tested on: PC-3; assay: Induction of DNA damage in human PC3 cells assessed as gamma-H2AX phosphorylation at ser139 at 20 uM by western blot analysis; assay type: functional, cell-based; settings: TDE = time-dependent effect; outline: as §1
[26] = tested on: PC-3; assay: Increase in H2AX protein expression in human PC3 cells at 20 uM after 2 to 48 hrs by western blot analysis; assay type: functional, cell-based; outline: as §1

Serine/threonine-protein kinase ATR (Homo sapiens), sequence (Q13535 whole entry, looked up): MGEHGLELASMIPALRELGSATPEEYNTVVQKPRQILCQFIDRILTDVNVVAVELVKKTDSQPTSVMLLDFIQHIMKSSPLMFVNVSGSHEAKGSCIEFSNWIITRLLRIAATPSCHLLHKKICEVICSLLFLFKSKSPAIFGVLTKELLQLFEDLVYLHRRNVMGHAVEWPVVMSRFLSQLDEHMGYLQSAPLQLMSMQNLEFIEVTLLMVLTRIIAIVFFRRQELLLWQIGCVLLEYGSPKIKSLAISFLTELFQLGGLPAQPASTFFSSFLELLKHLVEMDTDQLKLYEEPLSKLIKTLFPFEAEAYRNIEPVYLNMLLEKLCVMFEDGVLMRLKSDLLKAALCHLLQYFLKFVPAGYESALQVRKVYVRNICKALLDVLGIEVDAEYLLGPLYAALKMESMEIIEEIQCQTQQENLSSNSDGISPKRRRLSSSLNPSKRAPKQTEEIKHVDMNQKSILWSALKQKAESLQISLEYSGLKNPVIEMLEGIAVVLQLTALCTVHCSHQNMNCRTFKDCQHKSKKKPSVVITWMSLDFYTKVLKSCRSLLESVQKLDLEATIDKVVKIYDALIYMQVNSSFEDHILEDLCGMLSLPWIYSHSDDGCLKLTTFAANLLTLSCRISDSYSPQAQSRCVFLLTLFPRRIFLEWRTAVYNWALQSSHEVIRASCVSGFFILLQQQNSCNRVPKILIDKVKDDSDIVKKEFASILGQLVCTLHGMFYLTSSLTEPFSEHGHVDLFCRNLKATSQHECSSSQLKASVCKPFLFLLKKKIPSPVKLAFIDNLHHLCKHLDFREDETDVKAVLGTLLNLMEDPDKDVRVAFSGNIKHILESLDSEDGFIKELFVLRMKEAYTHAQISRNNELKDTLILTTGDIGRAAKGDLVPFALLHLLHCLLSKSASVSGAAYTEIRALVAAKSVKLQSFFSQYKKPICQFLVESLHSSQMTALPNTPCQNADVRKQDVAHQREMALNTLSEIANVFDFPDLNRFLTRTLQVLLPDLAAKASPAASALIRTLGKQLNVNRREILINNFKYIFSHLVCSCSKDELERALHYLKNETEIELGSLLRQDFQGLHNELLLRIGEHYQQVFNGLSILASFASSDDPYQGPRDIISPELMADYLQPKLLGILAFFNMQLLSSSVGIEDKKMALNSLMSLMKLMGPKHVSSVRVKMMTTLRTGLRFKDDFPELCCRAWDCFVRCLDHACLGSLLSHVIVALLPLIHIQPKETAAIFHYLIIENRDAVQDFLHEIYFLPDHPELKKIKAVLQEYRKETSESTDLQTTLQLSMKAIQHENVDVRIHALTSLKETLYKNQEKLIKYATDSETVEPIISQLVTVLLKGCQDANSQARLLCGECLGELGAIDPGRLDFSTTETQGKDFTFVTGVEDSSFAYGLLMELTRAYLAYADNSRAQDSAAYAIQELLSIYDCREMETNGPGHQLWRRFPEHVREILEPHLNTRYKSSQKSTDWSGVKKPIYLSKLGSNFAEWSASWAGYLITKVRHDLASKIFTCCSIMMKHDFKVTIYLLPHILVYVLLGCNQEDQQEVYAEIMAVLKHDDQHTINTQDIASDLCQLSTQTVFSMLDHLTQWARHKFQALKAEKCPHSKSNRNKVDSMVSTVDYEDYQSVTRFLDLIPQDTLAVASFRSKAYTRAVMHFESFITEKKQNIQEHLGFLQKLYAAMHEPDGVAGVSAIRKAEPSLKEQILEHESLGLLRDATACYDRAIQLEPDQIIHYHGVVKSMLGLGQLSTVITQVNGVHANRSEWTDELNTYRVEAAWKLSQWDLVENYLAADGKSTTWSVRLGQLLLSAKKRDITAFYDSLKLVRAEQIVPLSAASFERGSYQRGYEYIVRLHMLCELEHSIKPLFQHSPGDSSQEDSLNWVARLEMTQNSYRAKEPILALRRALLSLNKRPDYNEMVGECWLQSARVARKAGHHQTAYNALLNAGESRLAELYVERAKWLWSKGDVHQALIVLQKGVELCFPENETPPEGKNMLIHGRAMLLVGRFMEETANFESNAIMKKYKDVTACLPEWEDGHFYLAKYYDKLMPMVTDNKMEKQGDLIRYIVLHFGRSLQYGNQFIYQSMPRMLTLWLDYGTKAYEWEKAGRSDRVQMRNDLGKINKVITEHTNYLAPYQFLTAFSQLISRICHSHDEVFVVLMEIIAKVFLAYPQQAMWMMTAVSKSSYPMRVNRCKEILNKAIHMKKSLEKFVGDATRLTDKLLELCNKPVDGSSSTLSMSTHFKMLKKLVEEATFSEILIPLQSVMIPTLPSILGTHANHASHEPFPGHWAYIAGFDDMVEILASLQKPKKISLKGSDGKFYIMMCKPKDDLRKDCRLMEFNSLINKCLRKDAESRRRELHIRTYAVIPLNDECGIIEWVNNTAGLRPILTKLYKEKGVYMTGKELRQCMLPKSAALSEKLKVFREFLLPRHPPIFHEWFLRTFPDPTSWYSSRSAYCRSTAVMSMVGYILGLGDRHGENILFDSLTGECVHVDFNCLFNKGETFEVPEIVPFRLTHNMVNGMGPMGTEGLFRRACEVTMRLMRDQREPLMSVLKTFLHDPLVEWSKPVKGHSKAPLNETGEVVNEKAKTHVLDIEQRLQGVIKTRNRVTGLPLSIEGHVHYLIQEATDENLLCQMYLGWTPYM

Activity [1]: Active
IC50 [3]: > 40 µM
IC50 [4]: 39.5 µM
SMILES: C=C[C@@](C)(O)CC[C@@H]1C(C)=CC[C@@H]2C(C)(C)CCC[C@@]12C
IC50 [2]: 26.6 µM
Activity [5]: 73%
Activity [6]: 4.24%
Activity [7]: 1.97%
Activity [8]: 8.38%
Activity [9]: 2.82%
Activity [10]: 8.73%
Activity [11]: 75.55%
Activity [12]: 2.48%
Activity [13]: 2.75%
Activity [14]: 2.27%
Activity [15]: 10.21%
Activity [16]: 4.56%
Activity [17]: 8.94%
Activity [18]: 1.05%
Activity [19]: 15.33%
Activity [20]: tde
Activity [21]: tde
Activity [22]: Active
Activity [23]: Active
inhibition [24]: inactive
Activity [25]: tde
Activity [26]: inactive
